# Laboratory results as given in ChEMBL document CHEMBL5058577, “EUbOPEN Chemogenomics Library 2 (Multiplex)” (2022).
# Tested on: Fibroblast
# Assay: Multiplex assay against human fibroblast
# Type: toxicity, cell-based
# In short: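 On a CQ1 microscope at 37°C and 5% CO2, live cells were imaged after compound addition. They had been stained at seeding with Hoechst33342, BioTracker Green Microtubule Cytoskeleton Dye, MitoTracker Red and Annexin V Alexa Fluor 680. CellPathfinder machine-learning gating assigned cells to Hoechst high-intensity objects or normal cells, normal cells to healthy, pyknosed or fragmented nuclei, and pyknosed cells to mitotic or apoptotic. Tubulin, mitochondrial-mass and membrane-permeability phenotypes are per cents of healthy-nucleus cells.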
# [1] = 12 h, 1 µM, compound concentration 1 uM, replicate 1
# [2] = 12 h, 1 µM, compound concentration 1 uM, replicate 2
# [3] = 12 h, 10 µM, compound concentration 10 uM, replicate 1
# [4] = 12 h, 10 µM, compound concentration 10 uM, replicate 2
# [5] = 24 h, 1 µM, compound concentration 1 uM, replicate 1
# [6] = 24 h, 1 µM, compound concentration 1 uM, replicate 2
# [7] = 24 h, 10 µM, compound concentration 10 uM, replicate 1
# [8] = 24 h, 10 µM, compound concentration 10 uM, replicate 2
# [9] = 48 h, 1 µM, compound concentration 1 uM, replicate 1
# [10] = 48 h, 1 µM, compound concentration 1 uM, replicate 2
# [11] = 48 h, 10 µM, compound concentration 10 uM, replicate 1
# [12] = 48 h, 10 µM, compound concentration 10 uM, replicate 2
smiles,measurement,setting,value
OCCCNc1cc(-c2ccnc(Nc3cccc(Cl)c3)n2)ccn1,Population Apoptotic (%),[1],58%
same,Population Fragmented Nuclei (%),[1],15%
same,Population Healthy Nuclei (%),[1],66%
same,Population Hoechst High Intensity Objects (%),[1],4%
same,Population Membrane Permeable-Phenotype (%),[1],0%
same,Population Mitochondria Different-Phenotype (%),[1],9%
same,Population Mitotic Cells (%),[1],41%
same,Population Normal (%),[1],95%
same,Population Pyknosed Nuclei (%),[1],18%
same,Population Tubulin-Different-Phenotype (%),[1],52%
same,Total Cell Count,[1],139
same,Population Apoptotic (%),[2],50%
same,Population Fragmented Nuclei (%),[2],21%
same,Population Healthy Nuclei (%),[2],53%
same,Population Hoechst High Intensity Objects (%),[2],6%
same,Population Membrane Permeable-Phenotype (%),[2],5%
same,Population Mitochondria Different-Phenotype (%),[2],13%
same,Population Mitotic Cells (%),[2],50%
same,Population Normal (%),[2],93%
same,Population Pyknosed Nuclei (%),[2],24%
same,Population Tubulin-Different-Phenotype (%),[2],47%
same,Total Cell Count,[2],138
same,Population Apoptotic (%),[3],61%
same,Population Fragmented Nuclei (%),[3],38%
same,Population Healthy Nuclei (%),[3],44%
same,Population Hoechst High Intensity Objects (%),[3],10%
same,Population Membrane Permeable-Phenotype (%),[3],9%
same,Population Mitochondria Different-Phenotype (%),[3],25%
same,Population Mitotic Cells (%),[3],38%
same,Population Normal (%),[3],89%
same,Population Pyknosed Nuclei (%),[3],17%
same,Population Tubulin-Different-Phenotype (%),[3],88%
same,Total Cell Count,[3],136
same,Population Apoptotic (%),[4],52%
same,Population Fragmented Nuclei (%),[4],65%
same,Population Healthy Nuclei (%),[4],24%
same,Population Hoechst High Intensity Objects (%),[4],6%
same,Population Membrane Permeable-Phenotype (%),[4],20%
same,Population Mitochondria Different-Phenotype (%),[4],11%
same,Population Mitotic Cells (%),[4],47%
same,Population Normal (%),[4],93%
same,Population Pyknosed Nuclei (%),[4],9%
same,Population Tubulin-Different-Phenotype (%),[4],84%
same,Total Cell Count,[4],227
same,Population Apoptotic (%),[5],56%
same,Population Fragmented Nuclei (%),[5],16%
same,Population Healthy Nuclei (%),[5],65%
same,Population Hoechst High Intensity Objects (%),[5],2%
same,Population Membrane Permeable-Phenotype (%),[5],1%
same,Population Mitochondria Different-Phenotype (%),[5],20%
same,Population Mitotic Cells (%),[5],43%
same,Population Normal (%),[5],97%
same,Population Pyknosed Nuclei (%),[5],17%
same,Population Tubulin-Different-Phenotype (%),[5],60%
same,Total Cell Count,[5],136
same,Population Apoptotic (%),[6],46%
same,Population Fragmented Nuclei (%),[6],29%
same,Population Healthy Nuclei (%),[6],48%
same,Population Hoechst High Intensity Objects (%),[6],3%
same,Population Membrane Permeable-Phenotype (%),[6],6%
same,Population Mitochondria Different-Phenotype (%),[6],10%
same,Population Mitotic Cells (%),[6],53%
same,Population Normal (%),[6],96%
same,Population Pyknosed Nuclei (%),[6],22%
same,Population Tubulin-Different-Phenotype (%),[6],55%
same,Total Cell Count,[6],139
same,Population Apoptotic (%),[7],80%
same,Population Fragmented Nuclei (%),[7],36%
same,Population Healthy Nuclei (%),[7],42%
same,Population Hoechst High Intensity Objects (%),[7],11%
same,Population Membrane Permeable-Phenotype (%),[7],7%
same,Population Mitochondria Different-Phenotype (%),[7],46%
same,Population Mitotic Cells (%),[7],20%
same,Population Normal (%),[7],88%
same,Population Pyknosed Nuclei (%),[7],20%
same,Population Tubulin-Different-Phenotype (%),[7],86%
same,Total Cell Count,[7],138
same,Population Fragmented Nuclei (%),[8],63%
same,Population Healthy Nuclei (%),[8],27%
same,Population Hoechst High Intensity Objects (%),[8],6%
same,Population Membrane Permeable-Phenotype (%),[8],12%
same,Population Mitochondria Different-Phenotype (%),[8],9%
same,Population Normal (%),[8],93%
same,Population Pyknosed Nuclei (%),[8],9%
same,Population Tubulin-Different-Phenotype (%),[8],80%
same,Total Cell Count,[8],218
same,Population Apoptotic (%),[9],46%
same,Population Fragmented Nuclei (%),[9],27%
same,Population Healthy Nuclei (%),[9],47%
same,Population Hoechst High Intensity Objects (%),[9],8%
same,Population Membrane Permeable-Phenotype (%),[9],1%
same,Population Mitochondria Different-Phenotype (%),[9],20%
same,Population Mitotic Cells (%),[9],53%
same,Population Normal (%),[9],91%
same,Population Pyknosed Nuclei (%),[9],25%
same,Population Tubulin-Different-Phenotype (%),[9],66%
same,Total Cell Count,[9],136
same,Population Apoptotic (%),[10],37%
same,Population Fragmented Nuclei (%),[10],36%
same,Population Healthy Nuclei (%),[10],30%
same,Population Hoechst High Intensity Objects (%),[10],7%
same,Population Membrane Permeable-Phenotype (%),[10],5%
same,Population Mitochondria Different-Phenotype (%),[10],24%
same,Population Mitotic Cells (%),[10],62%
same,Population Normal (%),[10],92%
same,Population Pyknosed Nuclei (%),[10],32%
same,Population Tubulin-Different-Phenotype (%),[10],45%
same,Total Cell Count,[10],132
same,Population Apoptotic (%),[11],91%
same,Population Fragmented Nuclei (%),[11],39%
same,Population Healthy Nuclei (%),[11],39%
same,Population Hoechst High Intensity Objects (%),[11],14%
same,Population Membrane Permeable-Phenotype (%),[11],15%
same,Population Mitochondria Different-Phenotype (%),[11],42%
same,Population Mitotic Cells (%),[11],8%
same,Population Normal (%),[11],85%
same,Population Pyknosed Nuclei (%),[11],21%
same,Population Tubulin-Different-Phenotype (%),[11],77%
same,Total Cell Count,[11],134
same,Population Apoptotic (%),[12],85%
same,Population Fragmented Nuclei (%),[12],58%
same,Population Healthy Nuclei (%),[12],30%
same,Population Hoechst High Intensity Objects (%),[12],6%
same,Population Membrane Permeable-Phenotype (%),[12],20%
same,Population Mitochondria Different-Phenotype (%),[12],20%
same,Population Mitotic Cells (%),[12],14%
same,Population Normal (%),[12],93%
same,Population Pyknosed Nuclei (%),[12],11%
same,Population Tubulin-Different-Phenotype (%),[12],64%
same,Total Cell Count,[12],192
